Data published in publication PMC9575670 (Journal of Medicinal Chemistry, 2022).

Experiments:
tubulin = assay: In vitro tubulin polymerization assay; type: biochemical; details: 20 μM, compared to vehicle control
MCF-7 cells = assay: Cell cycle analysis by flow cytometry; type: cell-based, human; details: MCF-7, up to 1.0 μM, 24 h, compared to vehicle
[1] = test system: pancreatic cancer (ASPC-1) cell line; assay: MTT in vitro antiproliferation assay, ASPC-1; type: cell-based; details: Homo sapiens, ASPC1, 24 h, read-out: IC50 ± SD ASPC-1
[2] = test system: lung normal IMR-90 cell line; assay: MTT in vitro antiproliferation assay, IMR-90; type: cell-based; details: Homo sapiens, IMR-90, 24 h, read-out: IC50 ± SD IMR-90
[3] = test system: lung cancer (A549) cell line; assay: MTT in vitro antiproliferation assay, A549; type: cell-based, human; details: for IC50: Homo sapiens, A549, 24 h, read-out: IC50 ± SD A549; for selectivity index (SI), cancer cells (A549) over normal cells (MRC-5): IC50 MRC-5 / IC50 A549
[4] = test system: normal CCD-18Co cell line; assay: MTT in vitro antiproliferation assay, CCD-18Co; type: cell-based; details: Homo sapiens, 24 h, read-out: IC50 ± SD CCD-18Co
A549 cells = assay: Cell cycle analysis by flow cytometry; type: cell-based, human; details: A549, up to 1.0 μM, 24 h, compared to vehicle
[5] = test system: lung normal (MRC-5) cell line; assay: MTT in vitro antiproliferation assay, MRC-5; type: cell-based; details: Homo sapiens, MRC5, 24 h, read-out: IC50 ± SD MRC-5
[6] = test system: cancer cell lines (ASPC-1, A549, MCF-7, HCT 116); assay: MTT in vitro antiproliferation assay, cancer cell line panel; type: cell-based, human; details: for IC50: Homo sapiens, 24 h, read-out: IC50 values in cancer cell lines (range); for selectivity index (SI) / cancer cell selectivity over normal cells (MRC-5), range: range over cancer cell lines vs MRC-5
[7] = test system: colon cancer (HCT 116) cell line; assay: MTT in vitro antiproliferation assay, HCT 116; type: cell-based; details: Homo sapiens, HCT-116, 24 h, read-out: IC50 ± SD HCT 116
[8] = test system: breast cancer (MCF-7) cell line; assay: MTT in vitro antiproliferation assay, MCF-7; type: cell-based; details: Homo sapiens, MCF7, 24 h, read-out: IC50 ± SD MCF-7
4T1 cells tumor = assay: In vivo antitumor activity, 4T1 xenograft model, 11 day study; parameters: species or system BALB/c mice; details: G4 DOX: 2 mg/kg IP once in 3 days
Method in brief: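 BALB/c mice received 4T1 cells (1 × 10^5/mouse) subcutaneously into the left mammary fat pad. Caliper volume = length × width²/2. At about 50 mm³, mice were allocated to four groups, unrandomized and unblinded. All dosing was IP: 0.9% saline vehicle; test compound 0.711 or 1.422 mg/kg (days 1–3) then 14.22 or 28.44 mg/kg (days 4–11); doxorubicin 2 mg/kg every 3 days. Tumours were excised on day 12 and volume and mass measured; one-way ANOVA.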

Row | SMILES | effect on tubulin polymerization (tubulin) | accumulation of cells in the G2/M phase (MCF-7 cells) | IC50 [1] | IC50 [2] | IC50 [3] | selectivity index (SI), cancer cells (A549) over normal cells (MRC-5) [3] | IC50 [4] | accumulation of cells in the G2/M phase (A549 cells) | IC50 [5] | IC50 [6] | times lower activity than the CLC and NOZ ([6]; IC50 comparison) | IC50 [7] | IC50 [8] | selectivity index (SI) / cancer cell selectivity over normal cells (MRC-5), range [6] | average tumor mass reduction at the endpoint (4T1 cells tumor) | average tumor volume reduction at the endpoint compared to G1 (4T1 cells tumor)
1 | CCCSc1ccc2nc(NC(=O)OC)[nH]c2c1 [Al, albendazole] | inhibition of tubulin polymerization | slight accumulation of cells in the G2/M phase | 56.3 µM | 285 µM | 72.4 µM | 1.32 | 119 µM | slight accumulation of cells in the G2/M phase | 96.1 µM | 52.7 to 72.4 µM | 7–10 | 52.7 µM | 59 µM |  |  | 
2 | CCCSc1ccc2[nH]c(N[C@H]3O[C@@H](CO)[C@H](O)[C@@H](O)[C@@H]3O)nc2c1 [Al–G, albendazole amine glucose conjugate] | inhibition of tubulin polymerization | slight accumulation of cells in the G2/M phase | 182 µM | > 1000 µM | 139 µM |  | 701 µM | slight accumulation of cells in the G2/M phase | 895 µM | 131 to 182 µM |  | 156 µM | 131 µM | five to seven times |  | 
3 | COC(=O)Nc1nc2ccc(C(=O)c3cccs3)cc2[nH]1 [NOZ, nocodazole] | inhibited |  | 10.5 µM |  | 10.8 µM | 1.2 |  |  | 12 µM |  |  | 6.82 µM | 7.41 µM | 1.1–1.8 |  | 
4 | CC(=O)O[C@H]1C(=O)[C@@]2(C)[C@H]([C@H](OC(=O)c3ccccc3)[C@]3(O)C[C@H](OC(=O)[C@H](O)[C@@H](NC(=O)c4ccccc4)c4ccccc4)C(C)=C1C3(C)C)[C@]1(OC(C)=O)CO[C@@H]1C[C@@H]2O [PCL, paclitaxel] | enhanced the tubulin polymerization |  |  |  |  |  |  |  |  |  |  |  |  |  |  | 
5 | COc1cccc2c1C(=O)c1c(O)c3c(c(O)c1C2=O)C[C@@](O)(C(=O)CO)C[C@@H]3O[C@H]1C[C@H](N)[C@H](O)[C@H](C)O1 [doxorubicin] |  |  |  |  |  |  |  |  |  |  |  |  |  |  | 14.5% | 29.4%
